According to ChEMBL document CHEMBL4000190, “Novel trifluoromethylated 9-amino-3,4-dihydroacridin-1(2H)-ones act as covalent poisons of human topoisomerase IIα” (Bioorg Med Chem Lett, 2017):
Activity calls are given as the source filed them. The calls are words filed in the database; no cut-off is given here.

Experiments:
Bos taurus = species: Bos taurus; test: Activity at calf thymus DNA topoisomerase-1 assessed as DNA intercalation by measuring band shift at 1 mM using pBR322 DNA as substrate measured after 15 mins by ethidium bromide staining based agarose gel electrophoresis relative to control
Method in brief: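 Topoisomerase I relaxation of negatively supercoiled DNA in the presence of compound. Intercalation is read as a shift of topoisomer bands toward the supercoiled position. Controls are DNA alone and DNA plus topoisomerase I without compound. Gel representative of three independent experiments.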

[1] = target: DNA topoisomerase 2-alpha (Homo sapiens) (UniProt P11388); test: (§1) Poison activity at recombinant human topoisomerase-2alpha expressed in Saccharomyces cerevisiae JEL1 harboring topoisomerase1 deletion mutant assessed as concentration required to triple the level of DNA cleavage complex relative to basal level using supercoiled pBR322 DNA as substrate measured after 6 mins by ethidium bromide staining based agarose gel electrophoresis
Method in brief: (§2)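 Enhancement of topoisomerase IIα-mediated double-stranded cleavage of negatively supercoiled DNA, measured over a compound concentration range. Cleavage is expressed relative to the baseline of enzyme without compound.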

[2] = target: DNA topoisomerase 2-alpha (Homo sapiens) (UniProt P11388); test: Inhibition of recombinant human topoisomerase-2alpha mediated DNA ligation expressed in Saccharomyces cerevisiae JEL1 harboring topoisomerase1 deletion mutant at 1 mM measured after 6 mins by ethidium bromide staining based agarose gel electrophoresis
Method in brief: (§3)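 Topoisomerase IIα-mediated DNA ligation measured with or without 1 mM compound; controls at 50 µM. Mean ± standard deviation of at least three independent experiments.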

[3] = target: DNA topoisomerase 2-alpha (Homo sapiens) (UniProt P11388); test: as §1, with “increase in double stranded” for “concentration required to triple the level of”, “at 1 mM” for “complex relative to basal level”, “substrate in presence of reducing agent DTT” for “substrate”
Method in brief: (§4)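 Topoisomerase IIα DNA cleavage with 1 mM compound, run without and with 0.5 mM DTT. Controls are no-compound and 50 µM reactions. Mean ± standard deviation of at least three independent experiments.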

[4] = target: DNA topoisomerase 2-alpha (Homo sapiens) (UniProt P11388); test: Poison activity at recombinant human topoisomerase-2alpha expressed in Saccharomyces cerevisiae JEL1 harboring topoisomerase1 deletion mutant assessed as double stranded DNA cleavage using supercoiled pBR322 DNA as substrate at 1000 uM measured after 6 mins by ethidium bromide staining based agarose gel electrophoresis relative to control; method in brief: as §2
[5] = target: DNA topoisomerase 2-alpha (Homo sapiens) (UniProt P11388); test: Poison activity at recombinant human topoisomerase-2alpha catalytic domain (431 to 1193 residues) assessed as increase in double stranded DNA cleavage at 1 mM using supercoiled pBR322 DNA as substrate measured after 6 mins by ethidium bromide staining based agarose gel electrophoresis
Method in brief: (§5)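 Double-stranded DNA cleavage by full-length topoisomerase IIα and by the catalytic core (lacking N- and C-terminal domains), run in parallel. Compounds at 1 mM; controls at 50 µM; a no-compound baseline is included. Mean ± SD of ≥3 independent experiments.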

[6] = target: DNA topoisomerase 2-alpha (Homo sapiens) (UniProt P11388); test: (§6) Poison activity at recombinant human topoisomerase-2alpha expressed in Saccharomyces cerevisiae JEL1 harboring topoisomerase1 deletion mutant assessed as increase in double stranded DNA cleavage up to 1000 uM using supercoiled pBR322 DNA as substrate measured after 6 mins by ethidium bromide staining based agarose gel electrophoresis relative to control; method in brief: as §2
[7] = target: DNA topoisomerase 2-alpha (Homo sapiens) (UniProt P11388); test: as §6, with “at 1 mM” for “up to 1000 uM”, “substrate preincubated for 1 to 5 mins followed by substrate addition” for “substrate”, “electrophoresis” for “electrophoresis relative to control”
Method in brief: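 Topoisomerase IIα was preincubated with 1 mM compound for 1–5 min, then the cleavage reaction was started by adding DNA. Cleavage was followed against preincubation time.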

[8] = target: DNA topoisomerase 2-alpha (Homo sapiens) (UniProt P11388); test: as §6, with “at 50” for “up to 1000”, “substrate in presence of reducing agent DTT” for “substrate”, “electrophoresis” for “electrophoresis relative to control”; method in brief: as §4
[9] = target: DNA topoisomerase 2-alpha (Homo sapiens) (UniProt P11388); test: Inhibition of recombinant human topoisomerase-2alpha mediated DNA ligation expressed in Saccharomyces cerevisiae JEL1 harboring topoisomerase1 deletion mutant at 50 uM measured after 6 mins by ethidium bromide staining based agarose gel electrophoresis; method in brief: as §3
[10] = target: DNA topoisomerase 2-alpha (Homo sapiens) (UniProt P11388); test: Poison activity at recombinant human topoisomerase-2alpha catalytic domain (431 to 1193 residues) assessed as increase in double stranded DNA cleavage at 50 uM using supercoiled pBR322 DNA as substrate measured after 6 mins by ethidium bromide staining based agarose gel electrophoresis; method in brief: as §5

Chain of DNA topoisomerase 2-alpha (Homo sapiens) (P11388 whole entry, the tested form may be a part): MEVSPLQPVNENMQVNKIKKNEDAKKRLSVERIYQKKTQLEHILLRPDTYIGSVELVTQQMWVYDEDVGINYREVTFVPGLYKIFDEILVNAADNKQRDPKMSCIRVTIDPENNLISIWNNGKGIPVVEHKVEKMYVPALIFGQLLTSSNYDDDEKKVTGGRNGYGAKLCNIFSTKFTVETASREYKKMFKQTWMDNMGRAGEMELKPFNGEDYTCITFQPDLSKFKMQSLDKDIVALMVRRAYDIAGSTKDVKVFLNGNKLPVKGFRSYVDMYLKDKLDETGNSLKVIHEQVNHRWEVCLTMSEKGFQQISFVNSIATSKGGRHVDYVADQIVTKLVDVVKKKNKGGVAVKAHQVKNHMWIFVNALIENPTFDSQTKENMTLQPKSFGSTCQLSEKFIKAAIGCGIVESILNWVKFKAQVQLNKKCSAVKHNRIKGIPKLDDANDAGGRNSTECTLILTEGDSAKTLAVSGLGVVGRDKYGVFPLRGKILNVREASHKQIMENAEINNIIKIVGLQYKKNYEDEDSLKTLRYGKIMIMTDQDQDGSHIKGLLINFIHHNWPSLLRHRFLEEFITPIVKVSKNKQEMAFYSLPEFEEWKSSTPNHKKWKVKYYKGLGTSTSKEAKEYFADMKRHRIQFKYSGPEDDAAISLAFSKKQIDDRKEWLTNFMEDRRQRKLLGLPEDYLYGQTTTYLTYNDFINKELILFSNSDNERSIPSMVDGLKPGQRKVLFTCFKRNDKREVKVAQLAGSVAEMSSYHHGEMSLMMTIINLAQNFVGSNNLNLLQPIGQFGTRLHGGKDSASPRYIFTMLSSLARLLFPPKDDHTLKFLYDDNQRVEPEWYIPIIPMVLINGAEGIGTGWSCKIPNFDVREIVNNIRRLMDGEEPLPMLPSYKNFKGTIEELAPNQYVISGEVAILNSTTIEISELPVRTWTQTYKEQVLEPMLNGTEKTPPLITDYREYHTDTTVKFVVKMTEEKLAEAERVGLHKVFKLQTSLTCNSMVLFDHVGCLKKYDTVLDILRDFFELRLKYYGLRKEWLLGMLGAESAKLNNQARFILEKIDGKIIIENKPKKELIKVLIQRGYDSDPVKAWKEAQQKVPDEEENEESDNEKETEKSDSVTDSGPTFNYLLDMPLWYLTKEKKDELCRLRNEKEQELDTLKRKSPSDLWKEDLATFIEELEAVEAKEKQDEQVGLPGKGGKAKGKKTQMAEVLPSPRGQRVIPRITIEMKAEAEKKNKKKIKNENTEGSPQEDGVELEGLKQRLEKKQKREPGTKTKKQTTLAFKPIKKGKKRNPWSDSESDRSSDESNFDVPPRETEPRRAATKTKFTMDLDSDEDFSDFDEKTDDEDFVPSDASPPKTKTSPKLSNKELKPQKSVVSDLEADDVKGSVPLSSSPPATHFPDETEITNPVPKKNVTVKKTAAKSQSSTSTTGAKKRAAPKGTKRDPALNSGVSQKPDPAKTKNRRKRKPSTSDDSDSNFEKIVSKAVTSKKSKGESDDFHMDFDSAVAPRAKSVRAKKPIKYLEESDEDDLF

Activity (Bos taurus)	inhibition [2]	inhibition [9]	Structure (SMILES)	Activity [1]	Activity [3]	Activity [4]	Activity [5]	fold change (FC) [6]	Activity [7]	Activity [8]	Activity [10]
Active	inactive	–	Nc1c2c(nc3ccc([N+](=O)[O-])cc13)CC(C(F)(F)F)CC2=O (stereo not given)	> 1000 µM	–	–	–	–	–	–	–
–	–	–	c1ccc2nc3ccccc3cc2c1	> 1000 µM	–	–	–	–	–	–	–
Active	inactive	–	Nc1c2c(nc3ccc(Cl)cc13)CC(C(F)(F)F)CC2=O (stereo not given)	85 µM	inactive	< 35%	inactive	5.5 to 8.5	Active	–	–
Active	inactive	–	Cc1ccc2c(N)c3c(nc2c1)CC(C(F)(F)F)CC3=O (stereo not given)	800 µM	inactive	–	inactive	–	Active	–	–
Active	inactive	–	Nc1c2c(nc3ccccc13)CC(C(F)(F)F)CC2=O (stereo not given)	155 µM	inactive	–	inactive	5.5 to 8.5	Active	–	–
Active	inactive	–	Nc1c2c(nc3ccc(F)cc13)CC(C(F)(F)F)CC2=O (stereo not given)	520 µM	inactive	< 35%	inactive	5.5 to 8.5	–	–	–
Active	inactive	–	Nc1c2c(nc3ccc(Br)cc13)CC(C(F)(F)F)CC2=O (stereo not given)	90 µM	inactive	< 35%	inactive	5.5 to 8.5	Active	–	–
–	–	Active	COc1cc(NS(C)(=O)=O)ccc1Nc1c2ccccc2nc2ccccc12	8.5 µM	–	–	–	–	–	Active	Active
–	–	Active	COc1cc([C@@H]2c3cc4c(cc3[C@@H](O[C@@H]3O[C@@H]5CO[C@@H](C)O[C@H]5[C@H](O)[C@H]3O)[C@H]3COC(=O)[C@H]23)OCO4)cc(OC)c1O	32 µM	–	–	–	–	–	–	–
Active	inactive	–	O=C1CC(C(F)(F)F)Cc2nc3ccccc3cc21 (stereo not given)	> 1000 µM	–	–	–	5.5 to 8.5	–	–	–
